Experimental findings from ChEMBL document CHEMBL1153857, “1,4-Diazepanes derived from (S)-serine--homopiperazines with improved sigma(1) (sigma) receptor affinity and selectivity” (Eur J Med Chem, 2009) are described below.

The target in assay [1] is Sigma non-opioid intracellular receptor 1 (Cavia porcellus, UniProt Q60492). As to the kind of experiment: Displacement of [3H](+)-pentazocine from sigma 1 receptor in guinea pig brain membrane by liquid scintillation analyzer. The assay is classed as cell membranes. A digest of the protocol: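 Guinea pig brain membranes (about […] protein) incubated with 3 nM [3H]-pentazocine and at least 6 test concentrations in 50 mM Tris-HCl pH 7.4, 120 min at 37 °C. Filtration through PEI-presoaked GF/B filters, four cold-buffer washes, scintillation counting. Non-specific binding with excess haloperidol. Triplicates; IC50 by non-linear regression, Ki reported.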
Chain of Sigma non-opioid intracellular receptor 1 (Q60492 whole entry): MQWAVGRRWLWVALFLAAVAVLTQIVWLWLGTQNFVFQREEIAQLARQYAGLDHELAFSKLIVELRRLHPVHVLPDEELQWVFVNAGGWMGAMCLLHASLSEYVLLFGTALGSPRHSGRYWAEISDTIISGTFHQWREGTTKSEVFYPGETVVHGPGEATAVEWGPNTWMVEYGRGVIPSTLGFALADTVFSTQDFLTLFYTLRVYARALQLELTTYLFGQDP

Assay [2] is described as follows: Selectivity for sigma 1 receptor in guinea pig brain membrane over sigma 2 receptor in rat liver membrane. The assay is classed as cell membranes.
Assay [3] in a line: Displacement of [3H]ditolylguanidine from sigma 2 receptor in rat liver membrane by liquid scintillation analyzer. Format: cell membranes. A digest of the protocol:
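Rat liver membranes (about […] protein) incubated with 3 nM [3H]-ditolylguanidine plus 100 nM (+)-pentazocine to mask sigma1 sites, with at least 6 test concentrations, in 50 mM Tris-HCl pH 8.0, 120 min at 25 °C. Stopped with ice-cold 10 mM Tris pH 8.0, filtered on PEI-soaked GF/B, washed three times, scintillation counted. […] Triplicates; Ki reported.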

A further assay addresses Mu-type opioid receptor (Homo sapiens, UniProt P35372). As to the kind of experiment: Displacement of radioligand from mu opioid receptor. A digest of the protocol: (§1)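 Competition binding, first screened at two test concentrations. Exact Ki determined only when binding inhibition at the higher concentration was considerable.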
The nature of assay [4]: Displacement of radioligand from phencyclidine binding site of NMDA receptor. The method, boiled down: as §1
Assay [5] addresses Kappa-type opioid receptor (Homo sapiens, UniProt P41145). The assay is described as follows: Displacement of [3H]U-69593 from kappa opioid receptor. A digest of the protocol: as §1

Chain of Mu-type opioid receptor (P35372 whole entry): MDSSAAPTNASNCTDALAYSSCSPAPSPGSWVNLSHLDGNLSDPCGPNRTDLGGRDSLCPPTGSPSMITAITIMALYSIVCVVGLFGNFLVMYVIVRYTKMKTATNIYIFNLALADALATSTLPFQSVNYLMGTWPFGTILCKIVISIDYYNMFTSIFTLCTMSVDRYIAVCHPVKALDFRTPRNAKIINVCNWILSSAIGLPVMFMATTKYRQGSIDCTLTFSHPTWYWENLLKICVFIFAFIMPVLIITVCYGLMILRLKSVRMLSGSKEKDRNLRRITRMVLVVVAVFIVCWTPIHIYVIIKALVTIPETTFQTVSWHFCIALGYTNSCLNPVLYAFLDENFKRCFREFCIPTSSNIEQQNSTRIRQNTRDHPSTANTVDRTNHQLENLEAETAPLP
Chain of Kappa-type opioid receptor (P41145 whole entry): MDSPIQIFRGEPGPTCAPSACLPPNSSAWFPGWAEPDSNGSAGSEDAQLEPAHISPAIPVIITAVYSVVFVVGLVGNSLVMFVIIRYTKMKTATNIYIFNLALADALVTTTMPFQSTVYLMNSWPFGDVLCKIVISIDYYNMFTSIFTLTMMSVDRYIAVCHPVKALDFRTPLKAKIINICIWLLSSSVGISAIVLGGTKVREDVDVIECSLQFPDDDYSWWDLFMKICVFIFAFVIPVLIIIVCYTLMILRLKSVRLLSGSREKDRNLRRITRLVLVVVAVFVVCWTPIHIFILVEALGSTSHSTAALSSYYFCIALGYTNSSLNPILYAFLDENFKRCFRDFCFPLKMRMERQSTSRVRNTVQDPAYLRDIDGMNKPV

On to `OC[C@H]1CN(Cc2ccccc2)CCN1Cc1ccccc1`, for which the Ki was determined as 0.038 µM in assay [1] and 0.177 µM in assay [3]. Moreover, the Ratio Ki in assay [2] came out at 5.
Consider `COC(CN1CCN(Cc2ccccc2)[C@@H](CO)C1)OC`, for which the Ki in assay [1] and in assay [3] was over 10 µM in each case.
With `COC(CN1CCCN(Cc2ccccc2)[C@@H](CO)C1)OC`, the Ki is 0.32 µM in assay [1] and 9.01 µM in assay [3]. Further, the half-inhibitory concentration (IC50) (on Mu-type opioid receptor; in assay [4]; in assay [5]) was over 10 µM each time. Also, the Ratio Ki in assay [2] was 28.
Take `OC[C@H]1CN(Cc2ccccc2)CCCN1Cc1ccccc1`: the results for the inhibition constant Ki in assay [1] and in assay [3] were 0.0074 µM and 0.374 µM, respectively. For the same compound, the IC50 (on Mu-type opioid receptor; in assay [4]; in assay [5]) was over 10 µM in each case. Also, the Ratio Ki in assay [2] is 53.
